# Legend:
# [1] = folding enthalpy; higher = less favourable; fluorescence melt of hairpins on a sequencing array, two-state fit; conditions: sodium 0.088 M
# In short: (§1)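 Melting temperature and folding enthalpy were derived from bootstrapped two-state fits. The fitted temperatures were raised by 9.35 °C to agree with UV melts, and four replicates were combined by inverse variance. The underlying data were Cy3 fluorescence images of library hairpins, with annealed Cy3 and quencher oligos, on a sequenced MiSeq flow cell in 50 mM Na-HEPES pH 8.0, 25 mM NaCl, taken in 2.5 °C steps up to 60 °C, normalised to pre-quench Cy3 and to control constructs.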
# [2] = melting temperature; fluorescence melt of hairpins on a sequencing array, two-state fit, raised by 9.35 °C to match UV melts; conditions: sodium 0.088 M
# In short: as §1
sequence,measurement,setting,value
GGGGCGGGAAACCGCTCC ((.((((....)))).)),folding enthalpy,[1],-19.8 kcal/mol
same,Tm,[2],66.9 °C
GGGGCGGGAAACCGTCCC (((.(((....))).))),folding enthalpy,[1],-34.9 kcal/mol
same,Tm,[2],67.7 °C
GGGGCGTCGAAAGACCCC (((..(((....)))))),folding enthalpy,[1],-16.9 kcal/mol
same,Tm,[2],57.3 °C
GGGGCTGGAAACGGCCCC (((((.(....).))))),folding enthalpy,[1],-40.7 kcal/mol
same,Tm,[2],66.8 °C
GGGGCTGGAAACGGCCTC (.(((.(....).))).),folding enthalpy,[1],-20.8 kcal/mol
same,Tm,[2],50.2 °C
GGGGGACGAAAGTCTCCC (((.(((....))).))),folding enthalpy,[1],-34.4 kcal/mol
same,Tm,[2],66 °C
GGGGGAGAAATCCCCC ((((((....)))))),folding enthalpy,[1],-29.9 kcal/mol
same,Tm,[2],65.5 °C
GGGGGAGGAAACTCTCCC (((.(((....))).))),folding enthalpy,[1],-38 kcal/mol
same,Tm,[2],52.7 °C
GGGGGAGGAAACTTCCCC ((((.((....)).)))),folding enthalpy,[1],-47.8 kcal/mol
same,Tm,[2],54.4 °C
GGGGGCGAAAGCCCTCCC ((((((....)))..))),folding enthalpy,[1],-9.75 kcal/mol
same,Tm,[2],51.9 °C
GGGGGCGAAAGCCGACCC ((((((....)))..))),folding enthalpy,[1],-15.1 kcal/mol
same,Tm,[2],54 °C
GGGGGCGAAAGCCGTCCC ((((((....)))..))),folding enthalpy,[1],-13.7 kcal/mol
same,Tm,[2],49.4 °C
GGGGGCGAAAGCCTACCC ((((((....)))..))),folding enthalpy,[1],-15 kcal/mol
same,Tm,[2],49.8 °C
GGGGGCGAAAGCCTCCCC ((((((....)))..))),folding enthalpy,[1],-11.5 kcal/mol
same,Tm,[2],61.4 °C
GGGGGCGAAAGCCTGCCC ((((((....)))..))),folding enthalpy,[1],-13.7 kcal/mol
same,Tm,[2],43.8 °C
GGGGGCGGAAACGCCCTC (.(((((....))))).),folding enthalpy,[1],-11.6 kcal/mol
same,Tm,[2],63.4 °C
GGGGGCGGAAACGCTCCC (((.(((....))).))),folding enthalpy,[1],-32.6 kcal/mol
same,Tm,[2],67.6 °C
GGGGGGGGAAACCCCCTC (.(((((....))))).),folding enthalpy,[1],-12.5 kcal/mol
same,Tm,[2],67.8 °C
GGGGGTGGAAACGCCCCC (((((.(....).))))),folding enthalpy,[1],-28.9 kcal/mol
same,Tm,[2],66.9 °C
GGGGTACCGAAAGGTCCC (((..(((....)))))),folding enthalpy,[1],-27.5 kcal/mol
same,Tm,[2],56.7 °C
GGGGTACGAAAGTAACCC (((.(((....))).))),folding enthalpy,[1],-34.1 kcal/mol
same,Tm,[2],60.9 °C
GGGGTAGGAAACTACCTC (.(((((....))))).),folding enthalpy,[1],-20 kcal/mol
same,Tm,[2],48 °C
GGGGTAGGAAACTACTCC ((.((((....)))).)),folding enthalpy,[1],-30.1 kcal/mol
same,Tm,[2],47.6 °C
GGGGTCGAAAGACTTCCC ((((((....)))..))),folding enthalpy,[1],-15.6 kcal/mol
same,Tm,[2],39 °C
GGGGTCGGAAACGGCCCC ((((.((....)).)))),folding enthalpy,[1],-31.7 kcal/mol
same,Tm,[2],67.9 °C
GGGGTGAAAACCCC (((((....))))),folding enthalpy,[1],-21.1 kcal/mol
same,Tm,[2],66.6 °C
GGGGTGGAAACACCCC ((((((....)))))),folding enthalpy,[1],-38.9 kcal/mol
same,Tm,[2],68.8 °C
GGGGTGGGAAACCACCTC (.(((((....))))).),folding enthalpy,[1],-16.2 kcal/mol
same,Tm,[2],55.2 °C
GGGGTGGGAAACCGCCTC (.((.((....)).)).),folding enthalpy,[1],-18.6 kcal/mol
same,Tm,[2],49.6 °C
GGGGTGGGAAACCGCTCC ((.(.((....)).).)),folding enthalpy,[1],-21.9 kcal/mol
same,Tm,[2],47.7 °C
GGGGTTCGAAAGAACCC (((.(((....)))))),folding enthalpy,[1],-17.9 kcal/mol
same,Tm,[2],69.3 °C
GGGGTTGGAAACAGCCCC ((((.((....)).)))),folding enthalpy,[1],-44.7 kcal/mol
same,Tm,[2],57.9 °C
GGGGTTGGAAACGACCTC (.(((.(....).))).),folding enthalpy,[1],-20.7 kcal/mol
same,Tm,[2],40.3 °C
GGGTAACCGAAAGGTCCC (((..(((....)))))),folding enthalpy,[1],-18 kcal/mol
same,Tm,[2],45.8 °C
GGGTAACGAAAGTTCCC (((.(((....)))))),folding enthalpy,[1],-24.4 kcal/mol
same,Tm,[2],50.1 °C
GGGTAAGGAAACTCACCC ((((.((....)).)))),folding enthalpy,[1],-28.4 kcal/mol
same,Tm,[2],36.8 °C
GGGTACCCGAAAGGGCCC (((..(((....)))))),folding enthalpy,[1],-18.6 kcal/mol
same,Tm,[2],47.8 °C
GGGTACGAAAGTAATCCC ((((((....)))..))),folding enthalpy,[1],-20.7 kcal/mol
same,Tm,[2],39 °C
GGGTACGAAAGTACACCC ((((((....)))..))),folding enthalpy,[1],-13.4 kcal/mol
same,Tm,[2],50.2 °C
GGGTACGAAAGTAGACCC ((((((....)))..))),folding enthalpy,[1],-19.2 kcal/mol
same,Tm,[2],46.2 °C
GGGTACGGAAACACACCC ((((..(....)..)))),folding enthalpy,[1],-21.9 kcal/mol
same,Tm,[2],32.6 °C
GGGTACGGAAACGTATCC ((.((((....)))).)),folding enthalpy,[1],-30.1 kcal/mol
same,Tm,[2],51.8 °C
GGGTACTCGAAAGAGCCC (((..(((....)))))),folding enthalpy,[1],-19.6 kcal/mol
same,Tm,[2],39.6 °C
GGGTAGCGAAAGCTCCC (((.(((....)))))),folding enthalpy,[1],-40.3 kcal/mol
same,Tm,[2],53.6 °C
GGGTAGGGAAACCTACCC (((((((....))))))),folding enthalpy,[1],-50.9 kcal/mol
same,Tm,[2],64 °C
GGGTATGCGAAAGCACCC (((..(((....)))))),folding enthalpy,[1],-21.2 kcal/mol
same,Tm,[2],50.4 °C
GGGTATGGAAACATACTC (.(((((....))))).),folding enthalpy,[1],-23 kcal/mol
same,Tm,[2],44.8 °C
GGGTATGGAAACATGCCC (((.(((....))).))),folding enthalpy,[1],-50.4 kcal/mol
same,Tm,[2],54.3 °C
GGGTATGGAAACATGTCC ((..(((....)))..)),folding enthalpy,[1],-15.6 kcal/mol
same,Tm,[2],34 °C
GGGTATGGAAACGTACCC (((((.(....).))))),folding enthalpy,[1],-42.7 kcal/mol
same,Tm,[2],50.1 °C
GGGTCAGGAAACCAACCC ((((..(....)..)))),folding enthalpy,[1],-15.7 kcal/mol
same,Tm,[2],33 °C
GGGTCAGGAAACTAACCC ((((.((....)).)))),folding enthalpy,[1],-25.4 kcal/mol
same,Tm,[2],38.2 °C
GGGTCCCGAAAGGGCCC (((.(((....)))))),folding enthalpy,[1],-29.5 kcal/mol
same,Tm,[2],68 °C
GGGTCCGAAAGGAACCC ((((((....))).))),folding enthalpy,[1],-22.1 kcal/mol
same,Tm,[2],64.1 °C
GGGTCCGAAAGGACACCC ((((((....)))..))),folding enthalpy,[1],-11 kcal/mol
same,Tm,[2],55.5 °C
GGGTCCGAAAGGAGCCCC ((((((....)))..))),folding enthalpy,[1],-11 kcal/mol
same,Tm,[2],66.4 °C
GGGTCCGAAAGGATGCCC ((((((....)))..))),folding enthalpy,[1],-24.3 kcal/mol
same,Tm,[2],45.5 °C
GGGTCCGCGAAAGCGCCC (((..(((....)))))),folding enthalpy,[1],-14.9 kcal/mol
same,Tm,[2],40 °C
GGGTCGCGAAAGCGCCC (((.(((....)))))),folding enthalpy,[1],-22.4 kcal/mol
same,Tm,[2],65.3 °C
GGGTCGGGAAACCGACTC (.(((((....))))).),folding enthalpy,[1],-14.4 kcal/mol
same,Tm,[2],58.9 °C
GGGTCGGGAAACCGGCCC (((.(((....))).))),folding enthalpy,[1],-36.3 kcal/mol
same,Tm,[2],67.1 °C
GGGTCTACGAAAGTACCC (((..(((....)))))),folding enthalpy,[1],-22.5 kcal/mol
same,Tm,[2],40.1 °C
GGGTCTGAAAAGACCC ((((((....)))))),folding enthalpy,[1],-26 kcal/mol
same,Tm,[2],68.4 °C
GGGTCTGGAAACAAACCC ((((.((....)).)))),folding enthalpy,[1],-31.6 kcal/mol
same,Tm,[2],37.9 °C
GGGTCTGGAAACAGGCTC (.(.(((....))).).),folding enthalpy,[1],-23.2 kcal/mol
same,Tm,[2],39.9 °C
GGGTCTGGAAACGGATCC ((.((.(....).)).)),folding enthalpy,[1],-33 kcal/mol
same,Tm,[2],41.8 °C
GGGTGAACGAAAGTTCCC (((..(((....)))))),folding enthalpy,[1],-14.9 kcal/mol
same,Tm,[2],50.1 °C
GGGTGAGGAAACTCGCCC (((.(((....))).))),folding enthalpy,[1],-34 kcal/mol
same,Tm,[2],57.4 °C
GGGTGCGAAAGCAACCCC ((((((....)))..))),folding enthalpy,[1],-12.4 kcal/mol
same,Tm,[2],66.6 °C
GGGTGCGAAAGCACACCC ((((((....)))..))),folding enthalpy,[1],-10.4 kcal/mol
same,Tm,[2],58.3 °C
GGGTGCGAAAGCACGCCC ((((((....)))..))),folding enthalpy,[1],-10.2 kcal/mol
same,Tm,[2],55.3 °C
GGGTGCGAAAGCAGGCCC ((((((....)))..))),folding enthalpy,[1],-18.2 kcal/mol
same,Tm,[2],52.9 °C
GGGTGCGAAAGCATACCC ((((((....)))..))),folding enthalpy,[1],-19.8 kcal/mol
same,Tm,[2],53.5 °C
GGGTGCGGAAACGTACCC ((((.((....)).)))),folding enthalpy,[1],-41.5 kcal/mol
same,Tm,[2],61.2 °C
GGGTGCGGAAACGTGCCC (((..((....))..))),folding enthalpy,[1],-39.8 kcal/mol
same,Tm,[2],57.3 °C
GGGTGGGGAAACCTGCCC (((..((....))..))),folding enthalpy,[1],-25.5 kcal/mol
same,Tm,[2],49.7 °C
GGGTGTGCGAAAGCACCC (((..(((....)))))),folding enthalpy,[1],-11.3 kcal/mol
same,Tm,[2],56.6 °C
GGGTGTGGAAACACACTC (.(((((....))))).),folding enthalpy,[1],-23.5 kcal/mol
same,Tm,[2],55.4 °C
GGGTGTGGAAACACATCC ((.((((....)))).)),folding enthalpy,[1],-26.4 kcal/mol
same,Tm,[2],52.5 °C
GGGTGTGGAAACATACCC ((((.((....)).)))),folding enthalpy,[1],-45.6 kcal/mol
same,Tm,[2],52.1 °C
GGGTTACGAAAGTAGCCC (((.(((....))).))),folding enthalpy,[1],-45.7 kcal/mol
same,Tm,[2],59.6 °C
GGGTTCGAAAGAAAGCCC ((((((....)))..))),folding enthalpy,[1],-16 kcal/mol
same,Tm,[2],36 °C
GGGTTCGAAAGAACGCCC ((((((....)))..))),folding enthalpy,[1],-11.2 kcal/mol
same,Tm,[2],50 °C
GGGTTCGAAAGAAGGCCC ((((((....)))..))),folding enthalpy,[1],-20.7 kcal/mol
same,Tm,[2],35.6 °C
GGGTTCGGAAACGAACTC (.(((((....))))).),folding enthalpy,[1],-23.3 kcal/mol
same,Tm,[2],53.8 °C
GGGTTCGGAAACGGACTC (.((.((....)).)).),folding enthalpy,[1],-25.9 kcal/mol
same,Tm,[2],39.1 °C
GGGTTGCGAAAGCACCC (((.(((....)))))),folding enthalpy,[1],-23.7 kcal/mol
same,Tm,[2],62.9 °C
GGGTTGCGAAAGCACCCC (((.(((....))).))),folding enthalpy,[1],-19.4 kcal/mol
same,Tm,[2],62.9 °C
GGGTTGGCGAAAGCCCCC (((..(((....)))))),folding enthalpy,[1],-15.3 kcal/mol
same,Tm,[2],46.3 °C
GGGTTGGGAAACCAGTCC ((..(((....)))..)),folding enthalpy,[1],-16.4 kcal/mol
same,Tm,[2],38 °C
GGGTTGGGAAACCGACTC (.((.((....)).)).),folding enthalpy,[1],-16.3 kcal/mol
same,Tm,[2],41.2 °C
